Among the data in ChEMBL document CHEMBL1126919, “Analyses of ligand binding in five endothiapepsin crystal complexes and their use in the design and evaluation of novel renin inhibitors” (J Med Chem, 1993) are Ki, inhibition and IC50 values, retold here.

Assay [1] is described as follows: Binding affinity of compound against endothiapepsin. The essentials:
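Reactions at 37 °C in 0.1 M sodium formate pH 3.5 with 4% DMSO (inhibitor stocks in DMSO). Enzyme preincubated 3 min at 37 °C. Initial rates taken at six substrate levels (0.8Km–10Km), then at ≥3 substrate levels after preincubation with ≥2 inhibitor concentrations. Ki fitted by Marquardt analysis to competitive-inhibition equation.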

Assay [2] has as its target T1, Renin (Homo sapiens) (UniProt P00797).
T1 sequence (whole entry): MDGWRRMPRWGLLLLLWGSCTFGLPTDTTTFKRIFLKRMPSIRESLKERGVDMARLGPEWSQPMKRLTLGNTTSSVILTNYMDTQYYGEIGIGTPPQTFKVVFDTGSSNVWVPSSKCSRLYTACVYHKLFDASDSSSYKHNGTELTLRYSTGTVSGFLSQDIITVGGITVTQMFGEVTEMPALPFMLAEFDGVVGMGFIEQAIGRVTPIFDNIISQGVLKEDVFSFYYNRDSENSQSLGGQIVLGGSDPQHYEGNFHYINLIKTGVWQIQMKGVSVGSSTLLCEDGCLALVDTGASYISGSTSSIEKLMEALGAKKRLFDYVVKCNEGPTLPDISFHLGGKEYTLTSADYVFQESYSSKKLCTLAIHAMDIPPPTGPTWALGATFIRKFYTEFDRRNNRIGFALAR
In words: Percent inhibition of compound against renin human plasma at 10 e-6 M. In kind it is cell-free.

The target of assay [3] is T1, Renin (Homo sapiens). In words: Percent inhibition of compound against renin monkey plasma at 10E-6 M. Type of assay: cell-free. The conditions noted are these: Cercopithecidae, target entry is the homologue from another species. The essentials: (§1)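 Renin activity in monkey plasma, with inhibition measured as angiotensin I generated, quantified by radioimmunoassay following Haber's method.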

A further assay addresses T2, Renin (Homo sapiens, UniProt P00797).
T2 sequence (P00797 whole entry): T1 sequence (whole entry)
Put plainly: Inhibitory concentration of compound against renin human plasma. Type of assay: cell-free.

Assay [4] deals with T1, Renin (Homo sapiens). In words: Percent inhibition of compound against renin monkey plasma at 10 e-6 M. As to conditions: Cercopithecidae, target entry is the homologue from another species.
Assay [5] concerns the target T1, Renin (Homo sapiens). Put plainly: Percent inhibition of compound against renin monkey plasma at 10e-6 M. In kind it is cell-free. The conditions noted are these: Cercopithecidae, target entry is the homologue from another species. The essentials: as §1

One may read the Ki as a measure of affinity in units of concentration, obtained from inhibition or displacement. For orientation: inhibition means the drop in the measured response relative to a control, in per cent. Compound `CCC(C)CNC(=O)CP(=O)(O)C(CC(C)C)NC(=O)C(Cc1c[nH]cn1)NC(=O)C(Cc1ccccc1)NC(=O)OC(C)(C)C` (stereo unspecified) yielded a Ki in assay [1] of 110 nM. Besides, the inhibition against Renin (Homo sapiens) [2] worked out at 3.3%.
On to `CCSC(NC(=O)[C@H](Cc1ccccc1)NS(=O)(=O)N1CCOCC1)C(=O)N[C@@H](CC1CCCCC1)[C@@H](O)[C@@H](O)CC(C)C` (stereo partly specified), for which the inhibitory constant (Ki) in assay [1] was 6.5 nM.
Consider `CC(C)CC(O)C(O)C(CC1CCCCC1)NC(=O)c1cccc(NC(=O)CSc2ccccc2)c1` (stereo unspecified), for which the inhibition at Renin (Homo sapiens) [3] was determined as 12.6%.
The IC50 is the point on the concentration scale where inhibition reaches its midpoint. The compound `CC(C)CC(NC(=O)CC(O)C(CC1CCCCC1)NC(=O)CCC(O)C(Cc1ccccc1)NC(=O)OC(C)(C)C)C(=O)NCc1cccc(CN)c1` (stereo unspecified) showed a Ki in assay [1] of 16000 nM. Besides, at Renin, the midpoint of inhibition, the IC50, lay at 22 nM.
The matching figures for `CCC(C)CNC(=O)C(CC(C)C)CC(O)C(CC1CCCCC1)NC(=O)C(Cc1c[nH]cn1)NC(=O)C(Cc1cccc2ccccc12)Cc1cccc2ccccc12` (stereo unspecified): 240 nM and 170 nM.
`COC(=O)C(C)(NC(=O)C(Cc1ccccc1)NS(=O)(=O)N1CCOCC1)C(=O)NC(CC1CCCCC1)C(O)C(O)CC(C)C` (stereo unspecified) came in with an inhibition on Renin (Homo sapiens) [4] of 4.4%.
For the compound `CCC(C)CNC(=O)CC(O)C(CC(C)C)NC(=O)C(CCCC/N=C(/S)NC)NC(=O)C(Cc1ccccc1)NS(=O)(=O)N(C)C` (stereo unspecified), on Renin, it took 25 nM to reach half-maximal inhibition (IC50).
In the case of `CC(C)CC(O)C(O)C(CC1CCCCC1)NC(=O)c1cc(NC(=O)CSc2ccccc2)ccc1CO` (stereo unspecified), the inhibition against Renin (Homo sapiens) [5] was found to be 4.4%.
